In article PMC6244714 (European Journal of Drug Metabolism and Pharmacokinetics, 2018):
Converted amounts (≈) assume the structure as drawn. Read-outs that look alike come from different tables or passages of the source.

Legend:
[1] = assay type: in vivo, human
[2] = tested on: CYP2C19; conditions: cited from earlier work
[3] = assay type: in vivo, human; conditions: healthy subjects
Procedure, shortened: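 Open-label, one-sequence, two-period crossover in healthy males and females aged 18–55 years with BMI 18.5–29.9 kg/m2. Period 1: single oral 100 mg tablet of test compound after an ≥8 h fast. Period 2: proton-pump inhibitor 40 mg once daily on Days 1–9, with test compound given 2 h after it on Day 7. Safety was assessed in all subjects dosed with test compound, using TEAE nature, frequency and severity, blood pressure, pulse, hematology, biochemistry, urinalysis and 12-lead ECG.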

[4] = tested on: gastric pH; conditions: omeprazole 40 mg once daily, healthy subjects; cited from earlier work
[5] = cited from earlier work
[6] = ref data on file, cited from earlier work
[7] = healthy volunteers; cited from earlier work

AUC ([1]; human, plasma, po, 40 mg) [ng·h/mL] | mean trough ([1]; omeprazole 40 mg daily oral, Day 7 of Period 2, plasma) [ng/mL] | Compound | inhibitor of CYP2C19 [2] | Total number of TEAEs reported [3] | gastric pH [4] | terminal elimination half-life (t½) ([5]; after a single dose) [h] | time to maximum plasma concentration ([5]; after oral administration) | substrate for CYP2C19 ([2]; background statement, no reference given) | Overall safety and tolerability ([3]; 100 mg roxadustat alone or in combination with multiple daily oral doses of 40 mg omeprazole) | solubility ([6]; 50 mM potassium phosphate buffer at pH 7.5) [µg/mL] | in vitro solubility ([6]; pH ~ 5) [µg/mL] | solubility ([6]; simulated gastric fluid buffer at pH 1.2) [µg/mL] | impact on Cmax or AUCinf of S- or R-warfarin [7]
4230 | 0.494 | COc1ccc2[nH]c([S+]([O-])Cc3ncc(C)c(OC)c3C)nc2c1 (stereo not shown) [Omeprazole] | inhibitor | eight | ~ 5 | – | – | – | – | – | – | – | –
– | – | Cc1nc(C(=O)NCC(=O)O)c(O)c2ccc(Oc3ccccc3)cc12 [Roxadustat] | – | – | – | 12 to 14 | approximately 2 h | not a substrate | safe and well tolerated | 3700 (≈ 10.5 mM) | 6 | 1 (≈ 0.00284 mM) | does not impact
